Where two headings read alike, the source gives them in different places.

The subject of data set [1] is GM18453 skin fibroblast cell line (I1061T mutation on both alleles of NPC1). Briefly: Filipin staining of unesterified cholesterol in NPC1 mutant fibroblasts. The class given is cell-based, human. The following applies: GM18453 cells; for concentration at which the lowest filipin area/cell is achieved: dose range 1 nM to 5 μM; for concentration giving significant rescue of cholesterol accumulation (as low as): filipin fluorescence images.

Data set [2] relates to NPC1 protein in GM18453 fibroblasts. Briefly: NPC1 protein expression, Western blot after endoglycosidase H treatment. The following applies: 48 hours; for levels of the 250 kDa NPC1 isoform: SAHA 5 μM or GEX1A 50 nM. The class given is cell-based, human.
Data set [3] has as its system GM18407 fibroblast cell line (NPC1 R404Q, M1142T). Briefly: Filipin staining of cholesterol accumulation in GM18407 fibroblasts. The following applies: GM18407 cells, even at high concentrations. It is filed as cell-based, human.
Data set [4] has the same test system. The following applies: GM18407 cells; cited from earlier work.
The subject of data set [5] is NPC1 protein in GM18453 fibroblasts. As to the kind of experiment: NPC1 protein expression, Western blot after peptide:N-glycosidase F treatment. The class given is cell-based, human. The following applies: 48 hours. The procedure, abridged:
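NPC1-mutant GM18453 fibroblasts exposed for 48 h at 37°C, 5% CO2 to test compound (50 nM), SAHA (5 μM) or 0.1% v/v DMSO, then lysed in RIPA with protease inhibitors. Lysate (25 μg) digested with PNGase F (1000 U) in SDS, DTT and Tris-HCl pH 8, overnight (~18 h) at 37°C. Immunoblot with rabbit anti-NPC1, ECL on film. Densitometry normalised to actin, relative to DMSO; four independent experiments; SD; t-test.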

Data set [6] concerns GM18453 skin fibroblast cell line (I1061T mutation on both alleles of NPC1). The following applies: several NPC1 mutant cell lines, including GM18453; cited from earlier work.
The next data set in a line: Pharmacokinetics in mice. The class given is in vivo. The following applies: mice dosed at 2 mg/kg.
The test system of a further data set is Caco-2 cell line. As to the kind of experiment: Caco-2 permeability. It is filed as in vitro ADME.
A short description of data set [7]: Liver microsome stability. It is filed as in vitro ADME.
In a further data set the test system is histone acetylation. The following applies: cited from earlier work.
The nature of a further data set: Plasma protein binding. It is filed as in vitro ADME.
Another data set can be described thus: Aqueous solubility. It is filed as physicochemical.
The subject of data set [8] is low-density lipoprotein (LDL) receptor. The following applies: ref 5; cited from earlier work.

On to `COC(=O)C[C@H]1CC[C@H](C)[C@@H](/C(C)=C/C=C/[C@@H](C)C[C@@]2(C)O[C@@H]2[C@H](C)[C@@H](OC)C(C)=O)O1` [Compound 4, Methyl 2-((2R,5S,6S)-6-((S,2E,4E)-7-((2R,3R)-3-((2S,3R)-3-methoxy-4-oxopentan-2-yl)-2-methyloxiran-2-yl)-6-methylhepta-2,4-dien-2-yl)-5-methyltetrahydro-2H-pyran-2-yl)acetate], for which the “cholesterol clearance compared to vehicle treatment” value in data set [1] (50 nM, 48 hours, filipin) is reported as “Some cholesterol clearance”.
Turning to `O=C(CCCCCCC(=O)Nc1ccccc1)NO` [SAHA, suberoylanilide hydroxamic acid, reference compound], the “levels of the 250 kDa NPC1 isoform” value was “increases the expression of the larger (250 kDa) isoform” in data set [2] (vs DMSO) and “moderate increase” in [5] (SAHA 5 μM, PNGase F experiment, vs DMSO). Besides, the “increase in the levels of total NPC1 protein” value in data set [2] (SAHA 5 μM, Endo H, densitometry vs DMSO) is recorded as “approximately twofold”. Further, the “rescue of the disease phenotype (cholesterol accumulation)” value in data set [3] is “neither SAHA nor compounds 1 – 4 were able to effectively rescue the disease phenotype”. Besides, the “effect on lysosomal cholesterol accumulation” value in data set [4] is given as “no effect on lysosomal cholesterol accumulation”. For the same molecule, the “reversal of cholesterol accumulation in NPC1 mutant cell lines” value in [6] is given as “effective in reversing cholesterol accumulation”.
`CO[C@H]([C@@H](C)[C@H]1O[C@]1(C)C[C@H](C)/C=C/C=C(\C)[C@H]1O[C@@H](CC(=O)O)CC[C@@H]1C)[C@@H](C)O` [Compound 1, GEX1A]: in the data set “Pharmacokinetics in mice”, the half-life entry was “long half-life”. In data set [2] (GEX1A 50 nM, vs DMSO), the “expression of the 180 kDa NPC1 species” value is given as “increases the expression of the 180 kDa species”. Besides, the “levels of the 250 kDa NPC1 isoform” value in data set [2] (vs DMSO) is given as “did not cause a significant increase”. The permeability entry with Caco-2 cell line (Caco-2) is given as “reasonably permeable”. The efflux entry with Caco-2 cell line (Caco-2 cell line) is “no evidence of efflux”. The “stability in liver microsomes” value in data set [7] is on record as “quite stable”. The “effect on histone acetylation” value in the data set with histone acetylation (ref 5) is reported as “does not affect histone acetylation”. Besides, in the data set with histone acetylation (ref 32), the “effect on histone acetylation” value was “no effect on histone acetylation”. In addition, the “expression of the highly glycosylated 180 kDa NPC1 isoform” value in [5] (GEX1A 50 nM, PNGase F experiment) is “clear increase”. Besides, the “level of NPC1 protein expression including both the 250 and 120 kDa isoforms” value in data set [5] (GEX1A 50 nM, PNGase F, vs DMSO) is recorded as “significant increase”. The “effects on cell and nuclei shape (cellular toxicity)” value in data set [1] (5 μM) was “detrimental effects on cell and nuclei shape”. For the same molecule, in [1] (48 hours), the “concentration at which the lowest filipin area/cell is achieved” value stood at 50 nM and the “concentration giving significant rescue of cholesterol accumulation (as low as)” value (“concentration giving significant rescue” below) was 50 nM. In addition, the “plasma protein binding profile” value in “Plasma protein binding” was “excellent plasma protein binding profile”. In addition, the aqueous solubility entry in the data set “Aqueous solubility” is listed as “exceptional aqueous solubility”. Besides, the “expression of the LDL receptor” value in [8] is listed as “increased expression”.
For the molecule `COC(=O)C[C@H]1CC[C@H](C)[C@@H](/C(C)=C/C=C/[C@@H](C)C[C@@]2(C)O[C@@H]2[C@H](C)[C@@H](OC)[C@@H](C)O)O1` [Compound 2, Methyl 2-((2R,5S,6S)-6-((S,2E,4E)-7-((2R,3R)-3-((2R,3R,4R)-4-hydroxy-3-methoxypentan-2-yl)-2-methyloxiran-2-yl)-6-methylhepta-2,4-dien-2-yl)-5-methyltetrahydro-2H-pyran-2-yl) acetate], in [1] (48 hours), the “concentration at which the lowest filipin area/cell is achieved” value came out at 50 nM and the “concentration giving significant rescue” value was determined as 50 nM.
In the case of `COC(=O)C[C@H]1CC[C@H](C)[C@@H](/C(C)=C/C=C/[C@@H](C)C[C@@]2(C)O[C@@H]2[C@H](C)[C@@H](OC)[C@@H](C)OC(C)=O)O1` [Compound 3, Methyl 2-((2R,5S,6S)-6-((S,2E,4E)-7-((2R,3R)-3-((2R,3R,4R)-4-acetoxy-3-methoxypentan-2-yl)-2-methyloxiran-2-yl)-6-methylhepta-2,4-dien-2-yl)-5-methyltetrahydro-2H-pyran-2-yl) acetate], in data set [1] (48 hours), the “concentration at which the lowest filipin area/cell is achieved” value was determined as 50 nM and the “concentration giving significant rescue” value was found to be 50 nM.

Values taken from article PMC6868502 (Journal of natural products, 2018).
